Test [1] relates to platelet function. The following applies: 16 cardiac arrest survivors with STEMI, cited from earlier work.
For test [2], the system named is ADP-induced platelet aggregation in whole blood. As to the kind of experiment: Multiple electrode aggregometry. It counts as in vivo, human. Particulars: % of patients. In outline: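 STEMI patients not previously given a P2Y12 inhibitor. Hirudin-anticoagulated whole blood drawn at baseline and at 15 min, 30 min, 1, 2, 3 and 4–6 h after the study drug (bolus completion or oral ingestion); done at 2 centres. Blood diluted 1:2 in 0.9% NaCl, ADP-stimulated, aggregation recorded 6 min; AUC units. High residual reactivity: >46 U; percent of patients.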

Test [3] concerns platelet reactivity (P2Y12 reaction units). Particulars: cited from earlier work; for HRPR (VerifyNow, cutoff PRU >208): 15 STEMI patients pretreated with ticagrelor.
The subject of test [4] is platelet reactivity index. Particulars: CANTIC study; cited from earlier work.
The subject of test [5] is ADP-induced platelet aggregation in platelet-rich plasma. As to the kind of experiment: Light transmittance aggregometry. It counts as in vivo, human. Particulars: for %IPA using LTA with ADP 20 µmol/L: at 30 minutes (primary endpoint), mean±SD.
Test [6] concerns ADP-induced platelet aggregation in whole blood. Particulars: cited from earlier work; for mean platelet inhibition before the end of infusion / patients achieving 100% platelet inhibition: part 2 of the trial; for mean platelet inhibition before the end of infusion: cangrelor 4 μg/kg/min.
Test [7] concerns platelet inhibition. The following applies: pharmacodynamic data on cangrelor; cited from earlier work.

Values joined by “and” are separate entries in the source; they are usually repeats but may differ in a detail not shown here. Equal values may be shown once. Read-outs that look alike come from different tables or passages of the source. Bounds are passed on as bounds.

With `CSCCNc1nc(SCCC(F)(F)F)nc2c1ncn2[C@@H]1O[C@H](COP(=O)(O)OP(=O)(O)C(Cl)(Cl)P(=O)(O)O)[C@@H](O)[C@H]1O` [Cangrelor], in test [1] (targeted temperature management, interquartile range 10 to 25), the “platelet function, median (Multiplate Analyzer)” value is listed as 18 U. In test [1], the “HRPR (Multiplate Analyzer, <46 U cutoff)” value is given as “none had HRPR”. The results for the “High residual platelet reactivity: AUC>46 using ADPtest (Multiplate)” value in test [2] (at 15 minutes), in test [2] (at 30 minutes) and in test [2] (at 2 hours) were 8.6%, “≈ 14%” and “≈ 14%”, respectively. In test [3] (CANTIC study), the “patients with PRU higher than 208 U during drug infusion” value is listed as “No patient”. In addition, the “HRPR (VerifyNow, cutoff PRU >208)” value in test [3] (at 15 minutes) is 6.7%; in test [3] (at 1 hour) it was 0%. Further, the “HRPR rate (VerifyNow, cutoff PRU >208)” value in test [3] (at the time of balloon inflation, 50 STEMI patients) is recorded as 10%. The “nonresponders at vasodilator-stimulated phosphoprotein assay during drug infusion” value in test [4] is given as 3 out of 22. In addition, in test [5], the “%IPA using LTA with ADP 20 µmol/L” value was determined as 34.1±22.5%. Further, the “mean IPA” value in test [6] (infusion 4 μg/kg/min for up to 69 hours, at 24 hours, 14 patients with unstable angina or non–Q-wave MI, whole blood impedance aggregometry, ADP 3 μmol/L) is listed as 98.7±2.1%. Moreover, the “mean %IPA” value in test [6] (infusion at 4 μg/kg/min, elective or urgent PCI, impedance aggregometry in heparinized blood, ADP 3 μmol/L) is listed as 99%. Moreover, in test [6], the “mean platelet inhibition before the end of infusion” value is recorded as 100%. Moreover, the “patients achieving 100% platelet inhibition” value in test [6] is reported as 95%. Also, in test [7], the “degree of platelet inhibition” value is recorded as more than 80%.

For the molecule `CC(=O)Oc1cc2c(s1)CCN(C(C(=O)C1CC1)c1ccccc1F)C2` (stereo not shown) [Chewed Prasugrel, Prasugrel], in test [5], the “%IPA using LTA with ADP 20 µmol/L” value is recorded as 10.5±11.0%.

For the molecule `CC(=O)Oc1cc2c(s1)CCN(C(C(=O)C1CC1)c1ccccc1F)C2` (stereo not shown) [Integral Prasugrel, Prasugrel], the “%IPA using LTA with ADP 20 µmol/L” value in test [5] worked out at 6.3±11.4%.

For the molecule `CCCCS(=O)(=O)N[C@@H](Cc1ccc(OCCCCC2CCNCC2)cc1)C(=O)O` [Tirofiban], the “%IPA using LTA with ADP 20 µmol/L” value in test [5] was 95.0±8.9% and 95.0±9.0%. Further, the “HRPR rates (platelet aggregation >59% at LTA after ADP 20 µmol/L)” value in test [5] (during drug infusion / within the first 2 hours) is on record as “No patient”.

B1: abciximab (antibody, chains of the INN, looked up, V domains shown)
VH: EVQLQQSGTVLARPGASVKMSCEASGYTFTNYWMHWVKQRPGQGLEWIGAIYPGNSDTSYIQKFKGKAKLTAVTSTTSVYMELSSLTNEDSAVYYCTLYDGYYVFAYWGQGTLVTVSA
VL: EIVLTQSPVTLSVTPGDSVSLSCRASRDISNNLHWFQQTSHESPRLLIKYASQSMSGIPSRFSGSGSGTDFTLSINSVETEDFGMYFCQQTNSWPYTFGGGTKLEIK
modifications: Fab
B1: in test [6], the “mean platelet inhibition before the end of infusion” value is 100% and the “patients achieving 100% platelet inhibition” value is on record as 100%.

(Values after PMC7392586 (Circulation, 2020).)
